Among the data in PubChem BioAssay AID504418 (Johns Hopkins Ion Channel Center, 2011) are outcome values, retold here.

SMILES strings stand for the structures. The source made the active and inactive calls.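 How the source made its calls: active means compound raising or lowering KCNQ1 potassium channel current, with its KCNE1 partner, at some dose, giving a dose response curve; inactive means no effect at any dose or no curve.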

Potassium voltage-gated channel subfamily KQT member 1 (Homo sapiens) + Potassium voltage-gated channel subfamily E member 1 (Homo sapiens), sequence (O88943 whole entry, looked up): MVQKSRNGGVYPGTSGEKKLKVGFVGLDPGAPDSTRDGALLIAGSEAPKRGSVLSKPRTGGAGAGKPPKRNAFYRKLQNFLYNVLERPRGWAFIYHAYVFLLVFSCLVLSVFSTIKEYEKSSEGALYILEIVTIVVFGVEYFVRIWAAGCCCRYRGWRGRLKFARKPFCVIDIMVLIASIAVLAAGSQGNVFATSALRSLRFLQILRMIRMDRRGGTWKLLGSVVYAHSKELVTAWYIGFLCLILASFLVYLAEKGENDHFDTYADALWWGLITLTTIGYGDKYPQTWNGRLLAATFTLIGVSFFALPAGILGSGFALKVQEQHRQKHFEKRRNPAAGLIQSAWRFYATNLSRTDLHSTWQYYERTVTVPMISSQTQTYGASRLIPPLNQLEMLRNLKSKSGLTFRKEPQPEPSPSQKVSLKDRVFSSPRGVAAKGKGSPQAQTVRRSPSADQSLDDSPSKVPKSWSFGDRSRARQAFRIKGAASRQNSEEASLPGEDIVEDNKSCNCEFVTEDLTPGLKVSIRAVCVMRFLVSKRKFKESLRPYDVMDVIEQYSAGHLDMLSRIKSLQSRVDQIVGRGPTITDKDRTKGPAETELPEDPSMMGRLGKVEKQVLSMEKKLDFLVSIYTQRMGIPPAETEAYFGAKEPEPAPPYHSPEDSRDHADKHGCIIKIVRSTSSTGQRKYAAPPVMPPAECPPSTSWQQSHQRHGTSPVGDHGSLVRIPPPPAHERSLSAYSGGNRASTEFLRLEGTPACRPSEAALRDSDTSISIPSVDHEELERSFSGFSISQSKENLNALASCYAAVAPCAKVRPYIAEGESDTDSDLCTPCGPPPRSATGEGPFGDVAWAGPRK
Potassium voltage-gated channel subfamily KQT member 1 (Homo sapiens) + Potassium voltage-gated channel subfamily E member 1 (Homo sapiens), sequence (P51787 whole entry, looked up): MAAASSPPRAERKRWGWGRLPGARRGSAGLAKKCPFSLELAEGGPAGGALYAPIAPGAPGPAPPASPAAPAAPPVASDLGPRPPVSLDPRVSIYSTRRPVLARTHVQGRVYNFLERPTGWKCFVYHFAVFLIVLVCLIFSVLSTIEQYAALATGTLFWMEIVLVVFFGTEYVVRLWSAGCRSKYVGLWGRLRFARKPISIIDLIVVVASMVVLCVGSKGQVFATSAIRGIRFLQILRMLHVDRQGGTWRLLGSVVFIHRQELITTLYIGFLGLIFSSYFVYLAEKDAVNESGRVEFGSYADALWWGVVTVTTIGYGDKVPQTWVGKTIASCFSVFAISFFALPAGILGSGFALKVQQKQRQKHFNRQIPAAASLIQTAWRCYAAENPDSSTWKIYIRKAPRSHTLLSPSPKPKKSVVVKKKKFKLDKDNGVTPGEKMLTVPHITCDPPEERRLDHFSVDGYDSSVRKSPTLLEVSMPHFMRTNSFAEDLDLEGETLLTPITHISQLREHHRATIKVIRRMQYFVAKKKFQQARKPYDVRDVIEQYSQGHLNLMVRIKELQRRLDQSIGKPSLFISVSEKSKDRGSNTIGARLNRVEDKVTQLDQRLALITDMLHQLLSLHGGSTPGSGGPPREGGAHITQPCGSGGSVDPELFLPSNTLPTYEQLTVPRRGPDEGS

For the assay, the target named is Potassium voltage-gated channel subfamily KQT member 1 (Homo sapiens) + Potassium voltage-gated channel subfamily E member 1 (Homo sapiens) (UniProt P15382+P51787). Nature of the assay: KCNQ1/KCNE1 channel modulation by KCNQ2 openers, dose response, selectivity assay for KCNQ2 activator project, Tl flux, KCNQ1/E1-expressing cells (AID 504418). The settings on record: FluxOR thallium flux; series mostly up to 30 µM. In short, it runs like this:
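System: CHO-KCNQ1/KCNE1 cells; Reagent: K2SO4 and Tl2SO4 stimulus, 12.5 mM each as 5x stock; Times: FluxOR dye loading 90 min, compound exposure 20 min, room temperature; Technique: kinetic FluxOR thallium-flux fluorescence, 110 s reading after stimulus; Control set: vehicle wells with stimulus, blank wells without stimulus.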
On to `Cc1cc(C)c(NC(=O)CC(C)(C)C)c(Cl)c1`, for which the result was inactive.

For the molecule `Cc1cccc(C)c1NC(=O)C1CC2CCC1C2` (stereo not given), the outcome was inactive.

Consider `Cc1cc(C)c(NC(=O)C2CC3CCC2C3)c(C)c1` (stereo not given), for which the outcome was inactive.

On to `Cc1ccc(C)c(NC(=O)C2CC3CCC2C3)c1` (stereo not given), for which the outcome was inactive.

Take `CCCCC(=O)Nc1c(C)cc(C)cc1Cl`: the outcome was inactive.
